ChEMBL document CHEMBL3588826, “Chimeric derivatives of functionalized amino acids and α-aminoamides: compounds with anticonvulsant activity in seizure models and inhibitory actions on central, peripheral, and cardiac isoforms of voltage-gated sodium channels” (Bioorg Med Chem, 2015)
The source made the active and inactive calls. The rule behind the calls is not given here.

Experiments:
Rattus norvegicus [1] = experiment: Anticonvulsant activity in po dosed albino Sprague-Dawley rat measured at 2 hrs by maximal electroshock seizure test; type: functional
Method in brief: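 Screened under the NIH anticonvulsant program in male albino Carworth Farms No. 1 mice (ip) and male albino Sprague-Dawley rats (ip or oral). Protection tested by maximal electroshock or 6 Hz (32 mA) psychomotor stimulation.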

Rattus norvegicus [2] = experiment: Anticonvulsant activity in ip dosed albino Sprague-Dawley rat measured at 2 hrs by maximal electroshock seizure test; type: functional
Method in brief: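 Screened under the NIH Anticonvulsant Screening Program in male rodents, with mice and rats dosed ip and rats also dosed po. Maximal electroshock (MES) and 6 Hz (32 mA) psychomotor seizure tests were run.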

[3] = Protective index, ratio of TD50 for behavioural toxicity in ip dosed albino Sprague-Dawley rat to ED50 for anticonvulsant activity in ip dosed MES albino Sprague-Dawley rat model; type: organism-based; settings: in vivo, read-out: Ratio TD50/ED50
Method in brief: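 Male albino Sprague-Dawley rats were dosed ip or orally. […] Protective index = TD50/ED50, the ED50 taken from maximal electroshock by the same route.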

Rattus norvegicus [4] = species: Rattus norvegicus; experiment: Inhibition of voltage-gated sodium channel in rat embryonic cortical neurons assessed as decrease in fraction of current available at 10 uM measured at -50 mV by whole cell patch-clamp electrophysiology
Method in brief: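 Embryonic cortical neurons were treated with 10 μM compound or 0.1% DMSO, whole-cell voltage clamp at room temperature. Slow inactivation was assessed at −50 mV, with the fraction inactivated taken as 1 minus the normalized INa. Student's t-test; 5–8 cells per condition.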

Rattus norvegicus [5] = species: Rattus norvegicus; experiment: Effect on steady state activation of voltage-gated sodium channel in rat embryonic cortical neurons at 10 uM by whole cell patch-clamp electrophysiology
Method in brief: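 Rat embryonic day 19 cortical neurons, cultured 7–10 days, were whole-cell voltage-clamped at room temperature with 1–2 MΩ electrodes, with compound at 10 μM and 0.1% DMSO as control. Fast inactivation: 500 ms prepulses, then a test pulse. Activation: conductance G = I/(Vm − Vrev). V1/2 and k came from Boltzmann fits to individual cells, averaged (mean ± SEM), 5–7 cells per condition.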

Rattus norvegicus [6] = species: Rattus norvegicus; experiment: Frequency-dependent inhibition of voltage-gated sodium channel in rat embryonic cortical neurons assessed as current amplitude at 10 uM measured at holding potential of -80 mV by whole cell patch-clamp electrophysiology
Method in brief: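 E19 rat cortical neurons cultured 7–10 days were recorded by whole-cell voltage clamp at room temperature. Compound was at 10 μM versus 0.1% DMSO. A pulse train was applied, and available current was taken as peak current at pulse N divided by peak at pulse 1.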

CAD [7] = experiment: Frequency-dependent inhibition of voltage-gated sodium channel in mouse CAD cells assessed as decrease in current amplitude at 10 uM by whole cell patch-clamp electrophysiology; type: cell-based
Method in brief: (§1)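 CAD cells, whole-cell voltage clamp at room temperature, with compound at 1, 10 or 30 μM against 0.1% DMSO. Thirty identical test pulses were given at 10 Hz. Current was normalized as peak at pulse N over pulse 1, and the maximal decrement was read at the end of the train. One-way ANOVA with Dunnett's test; 4–10 cells per condition.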

CAD [8] = experiment: Frequency-dependent inhibition of voltage-gated sodium channel in mouse CAD cells assessed as decrease in current amplitude at 30 uM by whole cell patch-clamp electrophysiology; type: cell-based; method in brief: as §1
[9] = target: Sodium channel protein type 3 subunit alpha (Rattus norvegicus) (UniProt P08104); experiment: Inhibition of rat Nav1.3 expressed in HEK293 cells assessed as half-maximal voltage for steady state activation at 10 uM by whole cell patch-clamp electrophysiology (reference value: -29.62 +/-3.59 mV); type: cell-based
[10] = target: Sodium channel protein type 9 subunit alpha (Homo sapiens) (UniProt Q15858); experiment: Inhibition of human Nav1.7 expressed in HEK293 cells assessed as half-maximal voltage for steady state activation at 10 uM by whole cell patch-clamp electrophysiology (reference value: -27.13 +/-4.01 mV); type: cell-based
[11] = target: Sodium channel protein type 1 subunit alpha (Homo sapiens) (UniProt P35498); experiment: Inhibition of human Nav1.1 expressed in HEK293 cells assessed as half-maximal voltage for steady state fast-inactivation at 10 uM by whole cell patch-clamp electrophysiology (reference value: -64.11 +/-3.63 mV); type: cell-based
[12] = target: Sodium channel protein type 9 subunit alpha (Homo sapiens) (UniProt Q15858); experiment: Inhibition of human Nav1.7 expressed in HEK293 cells assessed as half-maximal voltage for steady state fast-inactivation at 10 uM by whole cell patch-clamp electrophysiology (reference value: -61.11 +/-3.02 mV); type: cell-based
[13] = target: Sodium channel protein type 5 subunit alpha (Homo sapiens, UniProt Q14524); experiment: Inhibition of human Nav1.5 expressed in HEK293 cells assessed as half-maximal voltage for steady state fast-inactivation at 10 uM by whole cell patch-clamp electrophysiology (reference value: -96.54 +/-1.64 mV); type: cell-based; settings: hek293, 10 µM
[14] = target: Sodium channel protein type 3 subunit alpha (Rattus norvegicus) (UniProt P08104); experiment: Frequency-dependent inhibition of rat Nav1.3 expressed in HEK293 cells assessed as current amplitude at 10 uM by whole cell patch-clamp electrophysiology; type: cell-based
Method in brief: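 Stable HEK293 lines expressing hNav1.1, rNav1.3, hNav1.7 or hNav1.5 were recorded by whole-cell voltage clamp at room temperature, with 10 μM compound versus 0.1% DMSO. A 30-pulse train was applied, and the read-out was the fraction of current remaining at the last pulse normalized to the first. Nav1.5 used hyperpolarized protocols.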

Rattus norvegicus [15] = experiment: Anticonvulsant activity in ip dosed rat assessed as decrease in partial complex or temporal lobe seizures by hippocampal kindeld seizure test; type: functional
Cytochrome P450 2C19 = Cytochrome P450 2C19 (Homo sapiens, UniProt P33261); experiment: Inhibition of human CYP2C19 at 10 uM; type: ADME
Method in brief: (§2)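 Test compound at 10 μM against a human CYP450 panel (CYP1A2, 2B6, 2C8, 2C9, 2C19, 2D6, 3A4/5). Direct inhibition was measured, and time-dependent inhibition was measured after a 30-min preincubation.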

Cytochrome P450 2D6 = Cytochrome P450 2D6 (Homo sapiens, UniProt P10635); experiment: Inhibition of human CYP2D6 at 10 uM; type: ADME; method in brief: as §2
Rattus norvegicus [16] = experiment: Toxicity in po dosed Sprague-Dawley rat assessed as adverse effects administered via gavage; type: organism-based; settings: in vivo
Method in brief: (§3)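 Non-GLP 7-day repeated-dose study in female Sprague-Dawley rats, given by oral gavage at 20, 60 and 180 mg/kg/day. Endpoints: weight bearing, gait coordination, respiratory rate, relative organ weights, clinical chemistry and gross pathology, giving a NOAEL. The ratio divides the NOAEL by the oral MES ED50.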

Rattus norvegicus [17] = experiment: Ratio of NOAEL in Sprague-Dawley rat to ED50 for anticonvulsant activity in po dosed Sprague-Dawley rat by MES test; method in brief: as §3
Rattus norvegicus [18] = experiment: Toxicity in po dosed Sprague-Dawley rat assessed as decrease in thymus weight administered via gavage; type: organism-based; settings: in vivo
Method in brief: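 Non-GLP repeated-dose study: female Sprague-Dawley rats given compound by oral gavage once daily for 7 days at 20, 60 and 180 mg/kg/day. Endpoints included weight bearing, gait coordination, respiratory rate, relative organ weights (liver, spleen, thymus), clinical chemistry and gross pathology; NOAEL derived.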

Rattus norvegicus [19] = experiment: Toxicity in po dosed Sprague-Dawley rat assessed as changes in clinical chemistry parameters administered via gavage; type: organism-based; settings: in vivo
Method in brief: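 Non-GLP 7-day repeated-dose study in female Sprague-Dawley rats given oral gavage at 20, 60 and 180 mg/kg/day. Endpoints were weight bearing, gait coordination, respiratory rate, relative organ weights, clinical chemistry and gross pathology, with NOAEL determined.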

Sequence of Sodium channel protein type 9 subunit alpha (Homo sapiens) (Q15858 whole entry, looked up): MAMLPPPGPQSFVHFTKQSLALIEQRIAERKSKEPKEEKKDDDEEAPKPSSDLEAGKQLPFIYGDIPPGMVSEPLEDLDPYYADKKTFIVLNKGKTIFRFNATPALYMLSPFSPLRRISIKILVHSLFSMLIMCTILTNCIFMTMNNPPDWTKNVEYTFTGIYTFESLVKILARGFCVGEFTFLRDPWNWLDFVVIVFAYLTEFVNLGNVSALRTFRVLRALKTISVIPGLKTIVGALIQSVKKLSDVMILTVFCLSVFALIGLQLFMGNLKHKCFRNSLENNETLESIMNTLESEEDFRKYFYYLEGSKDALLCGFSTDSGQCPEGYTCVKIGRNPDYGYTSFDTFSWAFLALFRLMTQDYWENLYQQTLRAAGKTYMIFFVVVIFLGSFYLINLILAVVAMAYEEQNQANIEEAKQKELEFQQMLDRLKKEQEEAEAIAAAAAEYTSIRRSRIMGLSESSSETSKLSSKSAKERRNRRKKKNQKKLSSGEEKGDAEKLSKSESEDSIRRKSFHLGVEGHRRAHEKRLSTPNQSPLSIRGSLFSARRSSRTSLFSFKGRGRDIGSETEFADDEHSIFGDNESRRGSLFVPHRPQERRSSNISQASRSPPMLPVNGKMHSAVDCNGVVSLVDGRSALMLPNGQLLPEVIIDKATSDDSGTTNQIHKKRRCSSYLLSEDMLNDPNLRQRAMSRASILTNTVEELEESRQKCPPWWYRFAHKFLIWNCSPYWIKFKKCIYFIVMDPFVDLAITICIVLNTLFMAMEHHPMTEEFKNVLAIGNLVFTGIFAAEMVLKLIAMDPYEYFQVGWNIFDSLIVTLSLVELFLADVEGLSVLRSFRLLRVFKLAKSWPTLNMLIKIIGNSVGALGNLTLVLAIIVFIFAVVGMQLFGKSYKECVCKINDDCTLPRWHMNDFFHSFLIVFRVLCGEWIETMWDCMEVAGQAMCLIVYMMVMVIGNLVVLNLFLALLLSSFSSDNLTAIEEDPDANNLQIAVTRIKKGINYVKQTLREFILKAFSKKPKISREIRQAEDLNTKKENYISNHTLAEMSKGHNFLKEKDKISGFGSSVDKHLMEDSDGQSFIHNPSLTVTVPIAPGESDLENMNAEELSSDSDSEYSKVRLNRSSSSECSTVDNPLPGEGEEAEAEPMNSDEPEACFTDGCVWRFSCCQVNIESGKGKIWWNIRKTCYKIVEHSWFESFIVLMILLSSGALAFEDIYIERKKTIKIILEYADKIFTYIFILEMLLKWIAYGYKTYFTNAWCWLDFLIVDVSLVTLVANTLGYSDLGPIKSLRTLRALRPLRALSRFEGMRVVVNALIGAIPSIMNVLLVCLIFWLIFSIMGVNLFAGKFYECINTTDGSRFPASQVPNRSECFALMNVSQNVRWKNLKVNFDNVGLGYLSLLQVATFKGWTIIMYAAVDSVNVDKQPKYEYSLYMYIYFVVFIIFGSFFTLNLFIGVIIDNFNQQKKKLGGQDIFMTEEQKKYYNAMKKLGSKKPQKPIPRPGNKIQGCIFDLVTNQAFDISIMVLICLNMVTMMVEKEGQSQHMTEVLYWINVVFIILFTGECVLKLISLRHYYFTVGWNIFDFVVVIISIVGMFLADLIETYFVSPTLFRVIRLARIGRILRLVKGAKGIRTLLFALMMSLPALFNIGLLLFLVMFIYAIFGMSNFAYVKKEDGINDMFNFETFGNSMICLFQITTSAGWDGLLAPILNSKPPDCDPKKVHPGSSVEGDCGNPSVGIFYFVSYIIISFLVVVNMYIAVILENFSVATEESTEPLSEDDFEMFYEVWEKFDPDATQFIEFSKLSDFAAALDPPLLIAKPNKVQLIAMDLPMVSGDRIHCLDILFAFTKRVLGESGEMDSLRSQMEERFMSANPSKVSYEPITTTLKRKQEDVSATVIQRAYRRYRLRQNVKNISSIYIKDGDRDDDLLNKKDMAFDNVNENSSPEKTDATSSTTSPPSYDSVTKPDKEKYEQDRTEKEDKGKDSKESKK
Sequence of Sodium channel protein type 3 subunit alpha (Rattus norvegicus) (P08104 whole entry): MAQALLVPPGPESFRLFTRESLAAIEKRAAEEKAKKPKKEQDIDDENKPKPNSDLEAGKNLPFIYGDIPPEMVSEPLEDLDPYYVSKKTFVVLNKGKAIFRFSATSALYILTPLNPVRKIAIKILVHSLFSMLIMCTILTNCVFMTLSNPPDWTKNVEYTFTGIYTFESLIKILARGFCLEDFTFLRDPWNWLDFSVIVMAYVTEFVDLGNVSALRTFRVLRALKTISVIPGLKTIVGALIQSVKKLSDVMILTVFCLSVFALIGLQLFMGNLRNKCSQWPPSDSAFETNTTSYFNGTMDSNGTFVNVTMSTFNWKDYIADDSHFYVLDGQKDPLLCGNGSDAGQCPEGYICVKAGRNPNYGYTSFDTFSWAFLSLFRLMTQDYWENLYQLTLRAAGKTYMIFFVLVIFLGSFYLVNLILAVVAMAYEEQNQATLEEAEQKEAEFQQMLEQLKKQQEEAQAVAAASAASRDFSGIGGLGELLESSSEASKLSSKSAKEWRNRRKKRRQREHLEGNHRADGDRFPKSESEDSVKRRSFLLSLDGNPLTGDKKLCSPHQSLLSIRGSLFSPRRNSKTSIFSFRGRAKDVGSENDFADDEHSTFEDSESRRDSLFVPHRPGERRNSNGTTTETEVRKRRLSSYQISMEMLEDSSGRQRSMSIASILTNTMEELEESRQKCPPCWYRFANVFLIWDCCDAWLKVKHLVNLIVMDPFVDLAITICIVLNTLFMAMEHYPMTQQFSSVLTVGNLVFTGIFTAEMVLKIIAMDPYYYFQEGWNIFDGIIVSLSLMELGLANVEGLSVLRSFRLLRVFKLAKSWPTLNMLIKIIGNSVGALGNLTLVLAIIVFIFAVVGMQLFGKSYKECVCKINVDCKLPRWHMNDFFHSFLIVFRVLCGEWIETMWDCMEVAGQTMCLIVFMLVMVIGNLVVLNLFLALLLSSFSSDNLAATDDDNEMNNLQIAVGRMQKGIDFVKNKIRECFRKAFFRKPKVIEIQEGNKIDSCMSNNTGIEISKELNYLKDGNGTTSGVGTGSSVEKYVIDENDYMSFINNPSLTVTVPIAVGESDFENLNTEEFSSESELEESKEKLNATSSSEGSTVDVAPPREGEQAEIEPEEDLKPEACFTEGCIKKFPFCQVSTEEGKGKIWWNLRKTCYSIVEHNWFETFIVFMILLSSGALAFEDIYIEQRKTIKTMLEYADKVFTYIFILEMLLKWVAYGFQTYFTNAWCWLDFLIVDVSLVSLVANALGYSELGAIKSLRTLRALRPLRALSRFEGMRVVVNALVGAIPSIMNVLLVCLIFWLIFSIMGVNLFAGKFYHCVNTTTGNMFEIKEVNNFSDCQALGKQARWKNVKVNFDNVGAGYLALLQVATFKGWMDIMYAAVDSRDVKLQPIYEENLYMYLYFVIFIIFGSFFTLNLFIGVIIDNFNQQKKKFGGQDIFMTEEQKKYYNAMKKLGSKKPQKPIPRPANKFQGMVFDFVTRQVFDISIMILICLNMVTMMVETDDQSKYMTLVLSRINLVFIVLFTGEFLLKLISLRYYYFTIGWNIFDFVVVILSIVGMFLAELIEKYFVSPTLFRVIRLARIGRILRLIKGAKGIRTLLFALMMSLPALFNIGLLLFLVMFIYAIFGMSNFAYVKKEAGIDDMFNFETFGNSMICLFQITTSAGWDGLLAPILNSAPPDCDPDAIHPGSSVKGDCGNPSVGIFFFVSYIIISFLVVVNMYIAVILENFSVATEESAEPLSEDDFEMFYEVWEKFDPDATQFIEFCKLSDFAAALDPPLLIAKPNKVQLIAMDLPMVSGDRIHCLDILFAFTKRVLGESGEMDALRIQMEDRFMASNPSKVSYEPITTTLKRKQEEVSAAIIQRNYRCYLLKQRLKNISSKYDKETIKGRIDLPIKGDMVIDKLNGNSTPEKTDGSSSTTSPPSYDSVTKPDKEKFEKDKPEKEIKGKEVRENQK
Sequence of Cytochrome P450 2D6 (P10635 whole entry): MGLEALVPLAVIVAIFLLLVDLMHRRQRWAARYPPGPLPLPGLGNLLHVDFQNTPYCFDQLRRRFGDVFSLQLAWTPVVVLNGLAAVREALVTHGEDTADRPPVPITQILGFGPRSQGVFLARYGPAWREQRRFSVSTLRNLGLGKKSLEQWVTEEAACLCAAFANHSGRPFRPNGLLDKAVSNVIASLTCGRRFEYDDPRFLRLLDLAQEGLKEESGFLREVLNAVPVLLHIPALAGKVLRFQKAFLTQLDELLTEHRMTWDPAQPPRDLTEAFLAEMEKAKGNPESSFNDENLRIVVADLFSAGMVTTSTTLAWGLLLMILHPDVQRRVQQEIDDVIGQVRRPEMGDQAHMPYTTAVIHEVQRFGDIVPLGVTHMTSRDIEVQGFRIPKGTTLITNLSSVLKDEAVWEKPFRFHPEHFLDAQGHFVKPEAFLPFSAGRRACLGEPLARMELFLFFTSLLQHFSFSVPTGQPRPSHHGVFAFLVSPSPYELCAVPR
Sequence of Cytochrome P450 2C19 (P33261 whole entry): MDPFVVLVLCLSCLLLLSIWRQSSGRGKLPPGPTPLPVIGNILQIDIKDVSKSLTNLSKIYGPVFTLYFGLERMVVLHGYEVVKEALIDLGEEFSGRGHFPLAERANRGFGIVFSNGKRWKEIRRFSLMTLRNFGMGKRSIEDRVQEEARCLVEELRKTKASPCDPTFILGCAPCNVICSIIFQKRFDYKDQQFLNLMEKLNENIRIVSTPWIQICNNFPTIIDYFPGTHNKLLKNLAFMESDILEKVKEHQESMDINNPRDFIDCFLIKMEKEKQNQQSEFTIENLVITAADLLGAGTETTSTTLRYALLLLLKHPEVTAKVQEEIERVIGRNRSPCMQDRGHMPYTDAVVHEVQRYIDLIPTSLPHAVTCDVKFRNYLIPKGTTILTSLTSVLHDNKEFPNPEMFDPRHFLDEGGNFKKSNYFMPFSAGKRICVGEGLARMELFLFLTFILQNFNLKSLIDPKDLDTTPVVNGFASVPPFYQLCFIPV

In the case of `COC[C@@H](NC(C)=O)C(=O)NCc1ccc(Oc2cccc(OC(F)(F)F)c2)cc1`, the ED50 (Rattus norvegicus [1]) is reported as 8.3 mg/kg, the ED50 (Rattus norvegicus [2]) is reported as 5.7 mg/kg and the selectivity ratio [3] is reported as 9.5. The inhibition (Rattus norvegicus [4]) was “Active”, the Activity (Rattus norvegicus [5]) was “inactive” and the inhibition (Rattus norvegicus [6]) was “inactive”. The inhibition (CAD [7]) was 39%, the inhibition (CAD [8]) was 44% and the V1/2 [9] was -32.5 mV. The V1/2 [10] was -25 mV, the V1/2 [11] was -76.7 mV and the V1/2 [12] was -81.3 mV. The V1/2 [13] was -95.36 mV, the inhibition [14] was “inactive” and the ED50 (Rattus norvegicus [15]) was 22 mg/kg. The “inhibition (INH)” value (Cytochrome P450 2C19) was “Not Active”, the “inhibition (INH)” value (Cytochrome P450 2D6) was “Not Active” and the NOAEL (Rattus norvegicus [16]) was 60 mg/kg/day. For the same compound, the Ratio (Rattus norvegicus [17]) was 10, the Activity (Rattus norvegicus [18]) was “Toxic” and the Activity (Rattus norvegicus [19]) was “Toxic”.
